The target in test [1] is Glycogen synthase kinase-3 (Homo sapiens, UniProt P49840+P49841). Description: Inhibition of GSK3alpha/beta in pig brain. Also noted: species or system Sus scrofa. To be noted: target entry is the homologue from another species.
The target of test [2] is Cyclin-dependent kinase 5/CDK5 activator 1 (Homo sapiens, UniProt Q00535). Description: Inhibition of recombinant CDK5/p25 expressed in Escherichia coli.
The nature of test [3]: Inhibition of starfish CDK1/cyclin B. On the set-up: species or system Asteroidea. Summed up: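 Kinase inhibition assays at 15 µM final ATP, run in triplicate.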
Another test relates to SH-SY5Y. Description: Inhibition of GSK3 in human SHSY5Y cells assessed as beta-casein phosphorylation level in presence of MG132. In kind it is cell-based. The following applies: in the assay text read “beta-catenin” for “beta-casein”. Summed up:
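Nearly confluent SH-SY5Y cells in DMEM with 10% FCS were co-treated with compound across a concentration range plus 2 µM MG132, DMSO ≤1% final. Phospho-β-catenin (Ser33/Ser37/Thr41) measured by ELISA and expressed as % of cells given MG132 alone (100%).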

Test [4] has as its system INS-1E. Description: Protection against glucose and palmitate-induced toxicity in rat INS-1E cells after 24 hrs. In kind it is functional, cell-based. The gist of the method:
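INS-1E cells treated with compound over a concentration range, with or without 0.3 mM BSA-coupled palmitate plus 25 mM glucose for 24 h. Viability/metabolic activity measured as an indirect readout of mitochondrial energy production. At least four wells per point; representative of ≥3 independent studies.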

The subject of test [5] is INS-1E. Kind of test: Inhibition of glucose and palmitate-induced apoptosis in rat INS-1E cells by DNA fragmentation assay. In kind it is functional, cell-based. The gist of the method: (§1)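 INS-1E cells preincubated 1 h with compound (µM), then exposed to toxic high glucose/palmitate for 24 h. Apoptosis read as cytosolic DNA fragments or caspase activity, as fold change versus untreated control ± SD. At least four wells per point; Student's t test against glucose/palmitate alone.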

Test [6] concerns INS-1E. Kind of test: Inhibition of glucose and palmitate-induced apoptosis in rat INS-1E cells by caspase activity assay. In kind it is functional, cell-based. The gist of the method:
as §1

Test [7] deals with INS-1E. Description: Stimulation of rat INS-1E cell replication assessed as BrdU incorporation. Type of test: functional, cell-based. Summed up: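 INS-1E cells exposed to compound at various concentrations for 24 h. Replication measured as BrdU incorporation, given as fold increase versus untreated cells ± SD. At least four wells per point, two independent studies, Student's t test.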
(Incorporation of labelled thymidine or its analogues reports DNA synthesis.)

A short description of test [8]: Activation of Pax4 RNA expression in rat INS-1E cells at 10 uM after 4 hrs relative to control. In kind it is functional, cell-based. The gist of the method: (§2)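 Compound added to INS-1E cells for 4 h or 24 h. Pax4 and cyclophilin B transcripts quantified by qRT-PCR. Reported as fold change versus vehicle-treated control, with the control level set to 1. Mean of triplicates ± SD.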

A short description of test [9]: Activation of Pax4 RNA expression in rat INS-1E cells at 10 uM after 24 hrs relative to control. Type of test: functional, cell-based. The gist of the method: as §2
The nature of test [10]: Activation of cyclophilin B gene expression in rat INS-1E cells at 10 uM after 4 hrs relative to control. Type of test: functional, cell-based. The gist of the method: as §2
Test [11] in a line: Activation of cyclophilin B gene expression in rat INS-1E cells at 10 uM after 24 hrs relative to control. In kind it is functional, cell-based. The gist of the method:
as §2

Test [12] is described as follows: Activation of Pax4 RNA expression in rat INS-1E cells at 1 uM after 4 hrs relative to control. In kind it is functional, cell-based. The gist of the method:
as §2

The nature of test [13]: Activation of Pax4 RNA expression in rat INS-1E cells at 1 uM after 24 hrs relative to control. In kind it is functional, cell-based. Summed up: as §2
Test [14] can be described thus: Activation of cyclophilin B gene expression in rat INS-1E cells at 1 uM after 4 hrs relative to control. Type of test: functional, cell-based. The gist of the method:
as §2

The nature of test [15]: Activation of cyclophilin B gene expression in rat INS-1E cells at 1 uM after 24 hrs relative to control. In kind it is functional, cell-based. The gist of the method:
as §2

In the next test the test system is Pancreatic beta cell. Kind of test: Stimulation of rat primary beta cell replication at 5 uM. Type of test: functional. Summed up: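 Isolated rat islets incubated with compound for 72 h, then disaggregated and spotted onto slides. Cells double-immunostained for C-peptide and Ki-67. Replication scored as % Ki-67+ among C-peptide+ cells, compared with untreated islets.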

Calls of active or inactive are those of the source. No cut-off for these calls is given here. A value given as a limit tells only on which side of the number the result lay.

Cyclin-dependent kinase 5/CDK5 activator 1, sequence (Q00535 whole entry): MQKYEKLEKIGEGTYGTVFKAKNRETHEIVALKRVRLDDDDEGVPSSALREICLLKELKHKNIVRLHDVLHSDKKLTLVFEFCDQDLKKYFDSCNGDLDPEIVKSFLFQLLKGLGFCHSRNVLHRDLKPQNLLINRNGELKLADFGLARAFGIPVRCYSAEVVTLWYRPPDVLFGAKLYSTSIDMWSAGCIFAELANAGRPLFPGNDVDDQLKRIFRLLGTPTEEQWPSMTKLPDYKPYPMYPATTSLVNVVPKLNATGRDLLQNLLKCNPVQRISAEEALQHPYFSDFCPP
Cyclin-dependent kinase 5/CDK5 activator 1, sequence (Q15078 whole entry, further chain): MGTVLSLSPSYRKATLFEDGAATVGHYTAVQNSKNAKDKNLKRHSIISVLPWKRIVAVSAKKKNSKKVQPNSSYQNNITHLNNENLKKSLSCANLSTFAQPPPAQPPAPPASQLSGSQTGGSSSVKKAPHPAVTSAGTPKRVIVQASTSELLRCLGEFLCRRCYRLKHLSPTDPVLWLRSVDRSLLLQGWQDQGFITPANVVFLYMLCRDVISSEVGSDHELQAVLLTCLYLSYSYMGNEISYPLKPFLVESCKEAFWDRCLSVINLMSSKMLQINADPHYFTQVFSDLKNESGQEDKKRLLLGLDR

As usually defined, the IC50 is the concentration that gives 50% inhibition. Take `O=C1Cc2c([nH]c3ccc(C(F)(F)F)cc23)-c2ncccc2N1`: the IC50 stood at 8 nM in test [1], 10000 nM in test [2] and 1650 nM in test [3]. For the same molecule, the Activity result with SH-SY5Y and in the test with INS-1E [7] was “Dose-dependent effect” each time. For the same molecule, the result in the test with INS-1E [4], with INS-1E [5] and with INS-1E [6] was Active. Further, the Fold change in test [8] came to 0.72; in test [9], 0.61; in [10], 1.2; in test [11] it was 1.3.

Take `CCn1c2c(c3ccccc31)CC(=O)Nc1ccncc1-2`: the IC50 was 800 nM in test [1], greater than 10000 nM in test [2] and 3800 nM in test [3].

In the case of `O=C1Cc2c([nH]c3c(F)cc(F)cc23)-c2ncccc2N1`, the figures for the IC50 in [1], in test [2] and in test [3] were 1800 nM, greater than 10000 nM and greater than 10000 nM, respectively.

Take `O=C1Cc2c([nH]c3ccc(C(=O)O)cc23)-c2ncccc2N1`: the IC50 in [1] was found to be 100000 nM; in test [2], 30000 nM; in [3], 2200 nM.

As to `N#Cc1cc(I)c2[nH]c3c(c2c1)CC(=O)Nc1cccnc1-3`, the IC50 stood at 120 nM in [1], 2000 nM in [2] and 410 nM in [3].

For the molecule `O=C1Nc2cc(Br)ccc2/C1=C1/Nc2ccccc2/C1=N\O`, the Fold change in test [12] stood at 1.02; in test [13], 0.81; in test [14], 1.04; in test [15], 1.2.

As for `Cn1c2c(c3ccccc31)CC(=O)Nc1cccnc1-2`, the IC50 is 1000 nM in [1], 3000 nM in [2] and greater than 10000 nM in [3].

Turning to `O=C1Cc2c([nH]c3ccc(O)cc23)-c2ncccc2N1`, the IC50 is 1400 nM in [1], 5000 nM in [2] and 4000 nM in test [3].

Take `N#Cc1ccc2[nH]c3c(c2c1)CC(=O)Nc1ccncc1-3`: the IC50 in test [1] worked out at 21 nM; in test [2] it was 32 nM; in test [3], 31 nM.

Consider `O=C1Cc2c([nH]c3ccc(C(F)(F)F)cc23)-c2cnccc2N1`, for which the IC50 amounted to 13 nM in [1], 120 nM in test [2] and 190 nM in test [3].

Turning to `O=C1Cc2c([nH]c3ccccc23)-c2ncccc2N1`, the IC50 in test [1] is 800 nM; in test [2] it was 9000 nM; in test [3], 7000 nM.

Consider `O=C1Cc2c(oc3ccc(Br)cc23)-c2ccccc2N1`, for which the IC50 in test [1], in test [2] and in test [3] was greater than 10000 nM each time.

For `O=C1Cc2c(n(Cc3ccccc3)c3ccccc23)-c2ncccc2N1`, the values for the IC50 in [1], in [2] and in test [3] were 2100 nM, greater than 10000 nM and greater than 10000 nM, respectively.

Regarding `O=C1Cc2c(n(Cc3ccccc3)c3ccccc23)-c2cnccc2N1`, the IC50 was 410 nM in [1], greater than 10000 nM in test [2] and greater than 10000 nM in [3].

With `COc1ccc2[nH]c3c(c2c1)CC(=O)Nc1ccncc1-3`, the IC50 in [1] came to 390 nM; in [2], 400 nM; in test [3], 200 nM.

For `O=C1Cc2c([nH]c3ccc(I)cc23)-c2ncccc2N1`, the IC50 turned out to be 25 nM in test [1], 6000 nM in [2] and 1000 nM in [3]. The outcome with INS-1E [4] was Active.

On to `N#Cc1ccc2[nH]c3c(c2c1)CC(=O)Nc1ccc(Br)nc1-3`, for which the IC50 in [1] turned out to be 3800 nM; in test [2] it was 10000 nM.

Molecule `O=C1Cc2c([nH]c3ccc(Br)cc23)-c2ncccc2N1` [AZAKENPAULLONE] had an IC50 in test [3] of 2000 nM.

On to `O=C1Cc2c([nH]c3ccc(F)cc23)-c2ncccc2N1`, for which the IC50 in test [1] is 80 nM; in test [2], 3000 nM; in test [3], 4500 nM. Besides, the result in the test with INS-1E [4], in the test on INS-1E [5] and in the test on INS-1E [6] was Active. In the test with INS-1E [7], the Activity entry was “Dose-dependent effect”. Further, the Fold change in test [8] was 0.97; in test [9] it was 0.45; in [10], 1.14; in test [11] it was 0.97.

`O=C1Cc2c(oc3ccccc23)-c2ccccc2N1`: the IC50 in test [1], in test [2] and in test [3] was greater than 10000 nM in each case.

With `O=C1Cc2c([nH]c3ccc(Br)cc23)-c2cnccc2N1`, the IC50 in test [1] was determined as 52 nM; in test [2], 180 nM; in test [3], 110 nM.

On to `O=C1Cc2c([nH]c3cc(Cl)cc(Cl)c23)-c2ncccc2N1`, for which the IC50 is 800 nM in test [1], 100000 nM in test [2] and greater than 30000 nM in [3].

Turning to `N#Cc1ccc2c(c1)-c1[nH]c3ccc(C#N)cc3c1CC(=O)N2`, the IC50 came to 28 nM in [1], 730 nM in test [2] and 120 nM in [3].

Take `O=C1Cc2c(n3c4c(cccc24)CC3)-c2ncccc2N1`: the half-maximal inhibitory concentration (IC50) in test [1] is 410 nM; in [2], greater than 10000 nM; in test [3], greater than 10000 nM.

With `O=C1Cc2c([nH]c3ccc(Cl)cc23)-c2cnccc2N1`, the IC50 in [1] came to 18 nM; in [2], 210 nM; in [3], 120 nM.

On to `Cc1ccc2[nH]c3c(c2c1)CC(=O)Nc1cccnc1-3`, for which the results for the IC50 in [1], in [2] and in test [3] were 130 nM, greater than 10000 nM and 8000 nM, respectively.

In the case of `O=C1Cc2c([nH]c3ccc(F)cc23)-c2cnccc2N1`, the IC50 is 51 nM in test [1], 260 nM in [2] and 1200 nM in [3].

Take `O=C1Cc2c([nH]c3ccc(Br)cc23)-c2ccccc2N1` [KENPAULLONE]: in the test with SH-SY5Y, the Activity result was “Dose-dependent effect”.

With `Cn1c2c(c3ccccc31)CC(=O)Nc1ccncc1-2`, the IC50 in [1] was 400 nM; in test [2] it was greater than 10000 nM; in [3], 8000 nM.

Regarding `O=C1Cc2c([nH]c3ccc(Cl)cc23)-c2ncccc2N1`, the IC50 in [1] was 63 nM; in [2], greater than 10000 nM; in test [3], greater than 10000 nM.

On to `Cc1cnc(-c2cnc(NCCNc3ccc(C#N)cn3)nc2-c2ccc(Cl)cc2Cl)[nH]1` [LADUVIGLUSIB], for which, in the test with Pancreatic beta cell, the Activity stood at 2.5. Moreover, the Fold change in test [8] is 0.78; in test [9], 0.76; in [10], 1.31; in test [11] it was 1.12.

Consider `COc1ccc2[nH]c3c(c2c1)CC(=O)Nc1cccnc1-3`, for which the IC50 in test [1] worked out at 800 nM; in [2], 4000 nM; in [3] it was 2000 nM.

In the case of `O=C1Cc2c(oc3ccc(Cl)cc23)-c2ccccc2N1`, the IC50 in [1], in test [2] and in [3] was greater than 10000 nM each time.

With `CCn1c2c(c3ccccc31)CC(=O)Nc1cccnc1-2`, the IC50 in test [1] was 13000 nM; in test [2] it was greater than 10000 nM; in test [3] it was greater than 10000 nM.

Take `O=C1Cc2c(n(-c3ccccc3)c3ccccc23)-c2ncccc2N1`: the IC50 in test [1], in test [2] and in test [3] was greater than 10000 nM in each case.

Source of the values: ChEMBL document CHEMBL1144697, “9-cyano-1-azapaullone (cazpaullone), a glycogen synthase kinase-3 (GSK-3) inhibitor activating pancreatic beta cell protection and replication” (J Med Chem, 2008).
